FGF22 binding – binders of human FGF22 protein, primary screen, FGF22 synaptogenesis inhibitor project, biophysical, thermal shift, single point. actives 1.5% (n = 340,000). AID 651658, 2012. activity (Tm shift, normalised), % at 9.99 µM. Fibroblast growth factor 22 (Homo sapiens), Q9HCT0. recombinant FGF22 thermal shift, SYPRO orange fluorescence; percent of sucrose octasulfate shift, DMSO zero;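 active means mean Tm shift, scaled 0 neutral to 100 positive control, at about 1.3% or above, every replicate too, limit read from the data; inconclusive means no clear call, values can overlap the other calls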
Target sequence (Q9HCT0 whole entry, looked up): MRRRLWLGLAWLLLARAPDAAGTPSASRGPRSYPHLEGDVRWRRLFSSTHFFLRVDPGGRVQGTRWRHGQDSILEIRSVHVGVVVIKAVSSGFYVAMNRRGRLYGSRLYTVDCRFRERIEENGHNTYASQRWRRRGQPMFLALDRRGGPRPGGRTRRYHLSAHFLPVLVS
PglD inh – C. jejuni PglD acetyltransferase inhibitors, primary screen, biochemical, DTNB colorimetric, single point; UDP-N-acetylbacillosamine N-acetyltransferase PglD (Campylobacter jejuni); purified PglD enzyme, DTNB colorimetric CoA detection; inhibition, % at 12.5 µM; actives 0.098% (n = 360,000); AID 602405, 2012; in the data active means inhibition above about 16%, passing the limit was not always enough; inconclusive means no clear call, values can overlap the other calls
DENV2 CPE rescue – inhibitors of DENV2 cytopathic effect, primary screen, cell-based, plate reader, single concentration | DENV2-infected cells, cytopathic effect rescue | CPE inhibition, % at 9.99 µM | actives 1.7% (n = 350,000) | AID 651640, 2012; in the data active means CPE inhibition above about 20%, passing the limit was not always enough; inconclusive means no clear call, values can overlap the other calls; tested in BHK-21 cells
XiGFP reactiv – activators of inactive X chromosome reactivation, primary screen, imaging, XiGFP fibroblasts, GFP high-content imaging, set 2; AID 743238, 2013; activation, % at 7.58 µM; XiGFP mouse fibroblasts, % GFP-positive cells imaging, 3 d; cells co-treated with 5-aza-dC sensitizer; scaled so ellipticine positive control = 100%; actives 0.055% (n = 360,000);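 active means mean normalized replicate activation at least 10% and every replicate at or above 10%; inconclusive means only one of the two criteria met; inactive means mean below 10% and not all replicates reach 10%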
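assay system = SV40-immortalized XiGFP fibroblast cells, line 68-5-11 | buffer or medium = DMEM plus 5-aza-dC sensitizer | doses = single-point pinned compound dosing | times = 3-day compound exposure, then 15 min fixation at room temperature | benchmarks = positive control ellipticine, 6 µM final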
E-sel inducer – E-selectin induction in HUVECs, primary screen, imaging, HUVEC, immunofluorescence imaging, single point; activation, % at 7.58 µM; actives 0.37% (n = 260,000); AID 686992, 2013; P16581; normalized: neutral wells 0, TNF-alpha wells 100;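 active means mean E-selectin-positive cell signal at least 10% of the positive control, reached in at least 60% of replicates, without over 20% cell loss; inconclusive means no rule given, readout overlaps actives, possibly toxicity-flagged; inactive means the rest, including those meeting only one limit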
Target sequence (P16581 whole entry, looked up): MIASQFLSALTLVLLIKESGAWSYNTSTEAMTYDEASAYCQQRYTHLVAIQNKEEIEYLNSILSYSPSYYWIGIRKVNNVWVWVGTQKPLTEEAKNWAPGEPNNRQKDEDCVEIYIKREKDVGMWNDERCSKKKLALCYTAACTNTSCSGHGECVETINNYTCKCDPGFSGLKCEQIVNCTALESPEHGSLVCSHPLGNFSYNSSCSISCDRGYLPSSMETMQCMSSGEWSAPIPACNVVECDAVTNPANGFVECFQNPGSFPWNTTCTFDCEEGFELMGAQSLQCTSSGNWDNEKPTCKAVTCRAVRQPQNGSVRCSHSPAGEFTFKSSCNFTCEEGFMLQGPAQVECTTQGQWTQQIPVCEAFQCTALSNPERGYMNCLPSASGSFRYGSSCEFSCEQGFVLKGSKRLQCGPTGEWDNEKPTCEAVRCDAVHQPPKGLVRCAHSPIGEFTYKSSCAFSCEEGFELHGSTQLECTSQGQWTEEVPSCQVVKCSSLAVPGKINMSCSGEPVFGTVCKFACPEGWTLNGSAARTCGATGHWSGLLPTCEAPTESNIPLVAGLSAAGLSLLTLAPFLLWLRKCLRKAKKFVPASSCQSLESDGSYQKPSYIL
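System: HUVEC / Compound: single concentration / Signal: immunofluorescence imaging / Read-out: percent E-selectin-positive cells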
C2C12 statin – suppressors of statin myotoxicity in C2C12 myotubes, primary screen, cell-based, single point, plate reader. C2C12 myotubes + simvastatin, ATP luminescence, 48 h; scaled: DMSO 0, geranylgeraniol control 100. rescue of ATP level, % at 7.49 µM. actives 0.78% (n = 330,000);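 active means mean ATP rescue above about 67%, or every replicate alone reaching that limit, limit read from the data, passing the limit was not always enough; inconclusive means no clear call, values can overlap the other calls; inactive means mean under the limit and some replicate under it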;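 further: myotubes were challenged with 10 µM simvastatin during compound exposure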
Of the large screens only hits and unclear results are named; the others gave an inactive call. Shown are actives, neighbours in structure and some others; about 3.3% of the full set was active somewhere.

CC(=O)N1[C@@H](CO)[C@@H](c2ccccc2)[C@@H]1CN(C(=O)c1cccc(F)c1)C(C)C	none
Cc1noc(C)c1S(=O)(=O)Nc1ccc2c(c1)C(=O)N([C@H](C)CO)C[C@H](C)[C@H](CN(C)CC1CCCCC1)OCCCC[C@H](C)O2	none
CC(Oc1ccc(Cl)cc1Cl)C(=O)N(Cc1ccco1)C1CCS(=O)(=O)C1 (configuration not stated)	C2C12 statin 115 (no result: FGF22 binding, DENV2 CPE rescue, XiGFP reactiv, E-sel inducer)
CC(C)(C)NC[C@@H](O)COc1cccc2c1CCCC2=O	DENV2 CPE rescue 31
CC(C)[C@H]1CCc2cnnn2COC[C@H](c2ccccc2)NC1=O	none (no result: FGF22 binding, PglD inh, DENV2 CPE rescue, E-sel inducer, C2C12 statin)
COc1ccc(NC(=O)N(C)C[C@@H]2Oc3ncc(C#C[C@@H](C)O)cc3C(=O)N([C@@H](C)CO)C[C@H]2C)cc1	none
C[C@H](CO)N1C[C@H](C)[C@H](CN(C)C(=O)Nc2ccc3c(c2)OCO3)Oc2ccc(NS(=O)(=O)c3ccccc3)cc2C1=O	none (no result: C2C12 statin)
C[C@@H]1CN([C@@H](C)CO)C(=O)c2cc(NC(=O)CCCCCC(=O)Nc3ccccc3N)ccc2O[C@H]1CN(C)C(=O)Nc1ccc2c(c1)OCO2	E-sel inducer 105 (no result: PglD inh, C2C12 statin)
COc1ccc2c3c([nH]c2c1)[C@H](CO)N(C(=O)NC(C)C)CC31CN(C(=O)NC2CCCC2)C1	none (no result: PglD inh, C2C12 statin)
NC(=O)CC(NC(=O)Cc1cccc2ccccc12)c1ccc(N2CCC(N3CCCCC3)CC2)c([N+](=O)[O-])c1 (configuration not stated)	DENV2 CPE rescue 23
C[C@@H]1CCCCO[C@H](CN(C)S(=O)(=O)c2ccc(Cl)cc2)[C@H](C)CN([C@H](C)CO)C(=O)c2cc(NS(=O)(=O)c3ccc(Cl)cc3)ccc2O1	FGF22 binding 29.5 (no result: C2C12 statin)
CCOc1c2ccc(C(=O)NCc3ccc(C(F)(F)F)cc3C(F)(F)F)cc2nn1C	none
C[C@@H]1CN([C@H](C)CO)C(=O)c2cc(N(C)C)ccc2O[C@@H](C)CCCCO[C@H]1CN(C)Cc1ccccc1	none
O=S(=O)(Cc1ccccc1)N1C[C@@H]2N[C@H](C1)C2c1ccc(-c2ccccc2)cc1 (some centres not stated)	none (no result: FGF22 binding, PglD inh, C2C12 statin)
Cc1ccc(C(=O)NNC(=O)C2CCN(Cc3ccc(Cl)c(Cl)c3)CC2)cc1	C2C12 statin 135 (no result: FGF22 binding, DENV2 CPE rescue, XiGFP reactiv, E-sel inducer)
CO[C@@H]1CN(C)C(=O)c2cc(NS(=O)(=O)c3ccc(F)cc3)ccc2OC[C@H](C)NC[C@@H]1C	none
Cc1ccc2c(c1)c1c(n2CC(O)Cn2c(C)nc3ccccc32)CCCC1 (configuration not stated)	E-sel inducer 69
COc1ccccc1NC(=O)Nc1ccc(Cc2ccncc2)cc1	FGF22 binding 43 (no result: PglD inh)
N#C[C@@H]1[C@H](c2ccc(C#Cc3ccc(F)cc3)cc2)[C@@H](CO)N1C(=O)C1CCCC1	DENV2 CPE rescue 51
CN1CCN(C(=O)C[C@H]2CC[C@H]3[C@H](COc4ccc(NC(=O)C5CCCC5)cc4C(=O)N3C)O2)CC1	none (no result: PglD inh, C2C12 statin)
Cc1ccc(NS(=O)(=O)c2ccc(C(=O)OCC(=O)Nc3cc(C)on3)cc2)cc1	FGF22 binding 43 (no result: E-sel inducer)
C[C@H]1CN([C@@H](C)CO)C(=O)Cc2cc(NS(=O)(=O)c3cn(C)cn3)ccc2O[C@@H]1CN(C)Cc1ccc(C(=O)O)cc1	none
CC1(Oc2cccc(F)c2)CCN(Cc2csc3ccccc23)C1 (configuration not stated)	DENV2 CPE rescue inconclusive
OC[C@@H]1[C@@H](c2ccccc2)C2(CN(Cc3nccs3)C2)N1Cc1ccccc1	DENV2 CPE rescue 20 (no result: PglD inh, C2C12 statin)
O=C(C1CCC1)N1CCCCN2[C@@H](CO)[C@@H](c3ccc(-c4ccncc4)cc3)[C@@H]2C1	none
CCC(=O)N1CCCCN2[C@H](CO)[C@@H](c3ccc(-c4ccc(F)cc4)cc3)[C@H]2C1	DENV2 CPE rescue 31
CCS(=O)(=O)N1CC(=O)N2[C@H](CO)[C@@H](c3ccc(C#CCC(C)C)cc3)[C@@H]2C1	DENV2 CPE rescue 48 (no result: PglD inh, C2C12 statin)
CN1C(=O)c2cc(NC(=O)C3CCCC3)ccc2OC[C@H]2O[C@H](CC(=O)NCCc3ccncc3)CC[C@@H]21	DENV2 CPE rescue 29 (no result: PglD inh, C2C12 statin)
C[C@@H]1CN([C@H](C)CO)C(=O)c2cc(NC(=O)NC3CCCCC3)ccc2O[C@@H]1CN(C)Cc1ccc(C(=O)Nc2ccccc2N)cc1	none (no result: FGF22 binding, PglD inh, DENV2 CPE rescue, C2C12 statin)
C[C@@H]1CN([C@H](C)CO)C(=O)c2cc(NC(=O)CCCN(C)C)ccc2O[C@@H]1CN(C)S(=O)(=O)c1cccs1	none
CCOC(=O)CSc1nc2ccccc2c(=O)n1CC(C)C	FGF22 binding 42.9 (no result: PglD inh, E-sel inducer, C2C12 statin)
C/C=C/C(=O)Nc1cccc(C2=NOC3(C2)C[C@H](C(N)=O)N(C(=O)/C=C/C)C3)c1 (some centres not stated)	none
COc1ccc(C=Nc2ccc3[nH]ncc3c2)c(O)c1	FGF22 binding 43.1 (no result: PglD inh, E-sel inducer, C2C12 statin)
CN(CC(=O)Nc1ccc(F)c(F)c1F)c1ncnc2sccc12	DENV2 CPE rescue 30.6 (no result: PglD inh, E-sel inducer, C2C12 statin)
CCOCCCNC(=O)C(c1ccc(Cl)cc1)N(Cc1cccs1)C(=O)c1ccccn1 (configuration not stated)	none (no result: PglD inh, E-sel inducer, C2C12 statin)
CC(C)CNC(=O)C1(C)CCCN1C(=O)c1cncc(Br)c1 (configuration not stated)	DENV2 CPE rescue 26
C[C@H](CO)N1C[C@H](C)[C@@H](CN(C)Cc2ccncc2)Oc2ccc(NS(C)(=O)=O)cc2CC1=O	none (no result: DENV2 CPE rescue)
O=C(c1ccc2c(c1)OCO2)N1CC[C@@H]2[C@H]1c1cc(-c3ccccc3)ccc1N[C@@H]2CO	DENV2 CPE rescue inconclusive
CCOc1ccc(Oc2nc(NCC(C)C)nc(OC)n2)nn1	DENV2 CPE rescue 35.6
Cc1noc(C)c1S(=O)(=O)Nc1cccc2c1O[C@H](CN(C)C(=O)Nc1cccc3ccccc13)[C@H](C)CN([C@@H](C)CO)C2=O	none
C[C@@H]1CN([C@H](C)CO)C(=O)c2cc(-c3cccc(C#N)c3)cnc2O[C@@H]1CN(C)C(=O)C1CCC1	none
C[C@@H]1CN([C@H](C)CO)C(=O)c2cc(NC(=O)Nc3ccccc3)ccc2O[C@@H](C)CCCCO[C@@H]1CN(C)Cc1ccc(Cl)c(Cl)c1	C2C12 statin 117.4 (no result: E-sel inducer)
COc1ccccc1C#Cc1ccc([C@@H]2[C@@H](C#N)N(C(=O)C3CCC3)[C@H]2CO)cc1	DENV2 CPE rescue 22
CC(=O)N[C@@H]1CC[C@H](CC(=O)NCc2ccc(Cl)cc2)O[C@@H]1CO	none
